Experiments:
Glutamine synthetase [1] = target: T1, Glutamine synthetase (Escherichia coli K-12, UniProt P0A9C5); assay: Inhibitory concentration against glutamine synthetase incubated at 37 degree C for 20 minutes in pH 7.4
T1 sequence (P0A9C5 whole entry): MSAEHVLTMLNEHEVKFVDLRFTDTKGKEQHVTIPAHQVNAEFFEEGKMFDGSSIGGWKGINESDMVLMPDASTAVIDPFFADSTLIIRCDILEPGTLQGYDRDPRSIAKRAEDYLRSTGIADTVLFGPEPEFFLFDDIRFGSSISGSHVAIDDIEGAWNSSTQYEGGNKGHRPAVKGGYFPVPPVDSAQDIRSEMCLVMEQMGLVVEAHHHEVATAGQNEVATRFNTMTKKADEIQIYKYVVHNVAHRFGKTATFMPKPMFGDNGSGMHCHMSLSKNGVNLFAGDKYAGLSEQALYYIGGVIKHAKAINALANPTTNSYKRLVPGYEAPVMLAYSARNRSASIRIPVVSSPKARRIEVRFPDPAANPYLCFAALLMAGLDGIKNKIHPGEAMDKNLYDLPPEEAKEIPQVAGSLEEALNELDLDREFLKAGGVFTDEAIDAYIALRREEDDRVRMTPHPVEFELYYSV
Outline: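 Fully activated E. coli strain W GS (30 pkat) in 50 mM Tris-HCl pH 7.4 with 100 mM glutamate, 5 mM ATP, 1 mM NH4Cl and 25 mM MgCl2, run at 37 °C for up to 20 min. Phosphate release was measured from the initial linear rate. IC50 came from linear regression of % control against log concentration.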

Glutamine synthetase [2] = target: T1, Glutamine synthetase; assay: (§1) Binding affinity towards glutamine synthetase
Outline: (§2)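 E. coli strain W glutamine synthetase (fully activated), full forward reaction read by inorganic phosphate release at 37 °C, pH 7.4 Tris-HCl. Glutamate was varied from 15 to 80 mM, with ATP and NH4Cl fixed at standard levels. At least four inhibitor levels were tested, each dose at least in triplicate. Ki came from Lineweaver–Burk plots and is given as mean ± SEM.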

Glutamine synthetase [3] = target: T1, Glutamine synthetase; assay: as §1; outline: as §2; remark: listed apart in the source

Row | Structure (SMILES) | IC50 (Glutamine synthetase [1]) [µM] | Ki (Glutamine synthetase [2]) [µM] | Ki (Glutamine synthetase [3]) [µM]
1 | NCP(=O)(O)CC[C@H](N)C(=O)O | 1 | 0.59 | 0.59
2 | NCCP(=O)(O)CC[C@H](N)C(=O)O | 55 | 13 | 13
3 | N[C@@H](CCP(=O)(O)CCC(=O)O)C(=O)O | 970 | 150 | 147
4 | CP(=O)(O)CC[C@H](N)C(=O)O | 1.2 | 0.6 | 0.6
5 | N[C@@H](CCP(=O)(O)CO)C(=O)O | 10.4 | 2.1 | 2.1
6 | C[C@@H](N)P(=O)(O)CC[C@H](N)C(=O)O | 31 | 3.4 | 3.4
7 | C[C@H](N)P(=O)(O)CC[C@H](N)C(=O)O (mixture of isomers) | 33 | 3.7 | 3.7

— ChEMBL document CHEMBL1140441, “Design, synthesis, and activity of analogues of phosphinothricin as inhibitors of glutamine synthetase” (J Med Chem, 2005)
